Assays:
[1] = target: Death-associated protein kinase 3 (Homo sapiens) (UniProt O43293); assay: Inhibition of DAPK3 at 1 uM in presence of 10 uM ATP by Select Screen kinase assay relative to untreated control
Method in brief: (§1)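 Part of a 220-kinase panel of purified kinases, each tested with compound at 1 μM. Percent inhibition was measured in the Invitrogen SelectScreen profiling assay.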

[2] = tested on: Platelet-derived growth factor receptor alpha (Homo sapiens), P16234 [T674I]; assay: Inhibition of PDGFRalpha T674I mutant at 1 uM in presence of 10 uM ATP by Select Screen kinase assay relative to untreated control
Method in brief: (§2)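 Commercial SelectScreen profiling panel of 220 purified kinases. Each kinase was tested at a single inhibitor concentration of 1 μM, and activity was expressed as percent inhibition.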

[3] = target: RAC-beta serine/threonine-protein kinase (Homo sapiens) (UniProt P31751); assay: Inhibition of AKT2 at 1 uM in presence of 10 uM ATP by Select Screen kinase assay relative to untreated control
Method in brief: (§3)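 Single-point screen at 1 μM against a panel of 220 purified kinases, run by Invitrogen staff as a SelectScreen profiling service. Read-out is percent inhibition of kinase activity.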

[4] = target: Dual specificity tyrosine-phosphorylation-regulated kinase 4 (Homo sapiens) (UniProt Q9NR20); assay: Inhibition of DYRK4 at 1 uM in presence of 10 uM ATP by Select Screen kinase assay relative to untreated control
Chain of Dual specificity tyrosine-phosphorylation-regulated kinase 4 (Homo sapiens) (Q9NR20 whole entry): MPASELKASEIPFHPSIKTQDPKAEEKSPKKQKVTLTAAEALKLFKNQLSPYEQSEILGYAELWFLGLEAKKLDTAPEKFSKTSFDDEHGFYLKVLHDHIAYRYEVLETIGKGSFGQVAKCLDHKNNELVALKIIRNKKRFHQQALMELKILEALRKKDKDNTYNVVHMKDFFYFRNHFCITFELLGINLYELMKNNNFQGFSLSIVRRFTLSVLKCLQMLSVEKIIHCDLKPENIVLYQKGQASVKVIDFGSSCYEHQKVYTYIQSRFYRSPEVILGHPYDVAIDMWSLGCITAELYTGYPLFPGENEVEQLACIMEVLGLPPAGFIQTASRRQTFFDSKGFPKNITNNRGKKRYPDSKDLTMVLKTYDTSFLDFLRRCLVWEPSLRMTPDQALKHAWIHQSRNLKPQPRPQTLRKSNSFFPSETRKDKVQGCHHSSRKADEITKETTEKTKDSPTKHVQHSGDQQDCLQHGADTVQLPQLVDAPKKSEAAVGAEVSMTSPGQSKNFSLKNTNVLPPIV
Method in brief: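 Profiling panel of 220 purified kinases (SelectScreen), each compound tested at 1 μM. Read-out is percent inhibition of kinase activity.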

[5] = target: MAP kinase-activated protein kinase 3 (Homo sapiens) (UniProt Q16644); assay: Inhibition of MAPKAPK3 at 1 uM in presence of 10 uM ATP by Select Screen kinase assay relative to untreated control
Chain of MAP kinase-activated protein kinase 3 (Homo sapiens) (Q16644 whole entry, looked up): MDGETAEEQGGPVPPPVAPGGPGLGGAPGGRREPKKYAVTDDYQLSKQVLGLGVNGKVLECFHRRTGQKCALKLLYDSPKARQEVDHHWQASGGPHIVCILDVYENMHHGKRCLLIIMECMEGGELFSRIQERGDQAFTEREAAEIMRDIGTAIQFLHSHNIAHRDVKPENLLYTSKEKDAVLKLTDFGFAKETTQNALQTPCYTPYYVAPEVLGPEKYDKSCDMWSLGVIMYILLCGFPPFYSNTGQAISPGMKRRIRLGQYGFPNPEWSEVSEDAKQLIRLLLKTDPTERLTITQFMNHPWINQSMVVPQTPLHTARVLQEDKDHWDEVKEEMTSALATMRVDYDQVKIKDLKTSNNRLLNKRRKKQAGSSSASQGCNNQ

[6] = target: cGMP-dependent protein kinase 1 (Homo sapiens) (UniProt Q13976); assay: Inhibition of PRKG1 at 1 uM in presence of 10 uM ATP by Select Screen kinase assay relative to untreated control
[7] = target: cAMP-dependent protein kinase catalytic subunit PRKX (Homo sapiens) (UniProt P51817); assay: Inhibition of PRKX at 1 uM in presence of 10 uM ATP by Select Screen kinase assay relative to untreated control
[8] = target: Beta-adrenergic receptor kinase 1 (Homo sapiens) (UniProt P25098); assay: Inhibition of ADRBK1 at 1 uM in presence of 10 uM ATP by Select Screen kinase assay relative to untreated control; method in brief: as §3
Chain of Beta-adrenergic receptor kinase 1 (Homo sapiens) (P25098 whole entry): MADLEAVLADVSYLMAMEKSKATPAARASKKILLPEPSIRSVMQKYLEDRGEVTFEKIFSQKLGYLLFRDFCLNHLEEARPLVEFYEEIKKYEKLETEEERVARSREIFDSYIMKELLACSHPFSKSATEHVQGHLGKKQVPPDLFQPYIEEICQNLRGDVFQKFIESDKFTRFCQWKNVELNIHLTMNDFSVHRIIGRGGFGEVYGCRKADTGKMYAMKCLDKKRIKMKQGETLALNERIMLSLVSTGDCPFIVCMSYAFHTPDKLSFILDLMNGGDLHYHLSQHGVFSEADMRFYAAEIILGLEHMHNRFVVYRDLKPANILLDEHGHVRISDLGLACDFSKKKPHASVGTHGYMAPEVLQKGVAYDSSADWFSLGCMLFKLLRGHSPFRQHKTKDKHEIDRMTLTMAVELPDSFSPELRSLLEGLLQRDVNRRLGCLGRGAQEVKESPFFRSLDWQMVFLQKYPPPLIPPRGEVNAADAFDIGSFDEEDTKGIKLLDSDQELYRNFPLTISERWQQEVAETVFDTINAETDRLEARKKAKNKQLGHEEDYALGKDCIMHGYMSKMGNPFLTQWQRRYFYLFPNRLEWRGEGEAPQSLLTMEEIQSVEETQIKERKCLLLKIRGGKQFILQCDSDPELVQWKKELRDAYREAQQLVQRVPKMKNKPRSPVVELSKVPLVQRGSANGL

[9] = target: Misshapen-like kinase 1 (Homo sapiens) (UniProt Q8N4C8); assay: Inhibition of MINK1 at 1 uM in presence of 10 uM ATP by Select Screen kinase assay relative to untreated control
[10] = target: T1, Inhibitor of nuclear factor kappa-B kinase subunit beta (Homo sapiens) (UniProt O14920); assay: Inhibition of IKBKB at 1 uM in presence of 10 uM ATP by Select Screen kinase assay relative to untreated control
T1 sequence (whole entry): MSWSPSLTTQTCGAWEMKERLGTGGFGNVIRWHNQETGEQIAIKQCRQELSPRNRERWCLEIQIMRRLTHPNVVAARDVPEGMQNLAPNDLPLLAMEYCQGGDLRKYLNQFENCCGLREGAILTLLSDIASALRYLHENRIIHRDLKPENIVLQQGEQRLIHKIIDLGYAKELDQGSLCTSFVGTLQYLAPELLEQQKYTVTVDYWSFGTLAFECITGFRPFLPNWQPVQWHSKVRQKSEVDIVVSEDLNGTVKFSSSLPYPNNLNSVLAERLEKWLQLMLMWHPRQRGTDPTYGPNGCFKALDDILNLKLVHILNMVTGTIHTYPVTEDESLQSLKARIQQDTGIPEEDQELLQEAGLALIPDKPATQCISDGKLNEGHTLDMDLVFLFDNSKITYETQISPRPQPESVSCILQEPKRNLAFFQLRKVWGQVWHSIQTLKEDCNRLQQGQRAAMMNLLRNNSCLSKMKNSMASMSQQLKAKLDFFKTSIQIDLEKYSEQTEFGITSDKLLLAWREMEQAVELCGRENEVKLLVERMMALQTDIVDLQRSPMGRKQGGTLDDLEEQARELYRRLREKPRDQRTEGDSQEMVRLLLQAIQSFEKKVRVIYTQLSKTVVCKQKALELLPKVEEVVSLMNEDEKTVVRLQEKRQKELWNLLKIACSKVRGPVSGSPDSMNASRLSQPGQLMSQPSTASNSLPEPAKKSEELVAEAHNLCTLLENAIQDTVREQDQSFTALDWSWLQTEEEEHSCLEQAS
Method in brief: (§4)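 Single-concentration profiling at 1 μM against a panel of 220 purified kinases, run as an outsourced SelectScreen kinase profiling service. Activity is expressed as percent inhibition.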

[11] = target: Testis-specific serine/threonine-protein kinase 2 (Homo sapiens) (UniProt Q96PF2); assay: Inhibition of STK22B at 1 uM in presence of 10 uM ATP by Select Screen kinase assay relative to untreated control; method in brief: as §2
Chain of Testis-specific serine/threonine-protein kinase 2 (Homo sapiens) (Q96PF2 whole entry): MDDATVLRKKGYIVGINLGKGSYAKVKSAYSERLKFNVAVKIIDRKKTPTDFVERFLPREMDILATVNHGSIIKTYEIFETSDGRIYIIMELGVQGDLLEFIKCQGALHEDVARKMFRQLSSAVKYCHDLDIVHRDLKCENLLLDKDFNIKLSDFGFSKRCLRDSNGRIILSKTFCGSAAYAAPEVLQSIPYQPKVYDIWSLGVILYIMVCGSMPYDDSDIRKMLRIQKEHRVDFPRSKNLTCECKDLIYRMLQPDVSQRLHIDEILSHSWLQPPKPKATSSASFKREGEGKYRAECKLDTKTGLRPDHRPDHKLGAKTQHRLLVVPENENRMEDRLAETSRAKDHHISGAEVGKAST

[12] = target: Tyrosine-protein kinase ABL1 (Homo sapiens) (UniProt P00519); assay: Inhibition of ABL1 at 1 uM in presence of 10 uM ATP by Select Screen kinase assay relative to untreated control; method in brief: as §3
[13] = target: RAC-gamma serine/threonine-protein kinase (Homo sapiens) (UniProt Q9Y243); assay: Inhibition of AKT3 at 1 uM in presence of 10 uM ATP by Select Screen kinase assay relative to untreated control; method in brief: as §3
Chain of RAC-gamma serine/threonine-protein kinase (Homo sapiens) (Q9Y243 whole entry): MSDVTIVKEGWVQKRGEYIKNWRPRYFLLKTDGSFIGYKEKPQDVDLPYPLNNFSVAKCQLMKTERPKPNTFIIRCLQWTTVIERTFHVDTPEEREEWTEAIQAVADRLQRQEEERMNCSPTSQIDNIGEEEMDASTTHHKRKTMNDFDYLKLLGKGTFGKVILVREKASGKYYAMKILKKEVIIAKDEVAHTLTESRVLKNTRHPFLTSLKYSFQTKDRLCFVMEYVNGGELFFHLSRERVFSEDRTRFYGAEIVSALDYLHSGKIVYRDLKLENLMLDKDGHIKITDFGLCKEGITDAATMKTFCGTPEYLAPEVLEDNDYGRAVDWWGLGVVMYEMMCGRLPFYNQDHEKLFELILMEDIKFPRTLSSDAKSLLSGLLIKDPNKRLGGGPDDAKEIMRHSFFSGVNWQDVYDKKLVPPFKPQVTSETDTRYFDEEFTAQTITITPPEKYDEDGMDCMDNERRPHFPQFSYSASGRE

[14] = target: Dual specificity protein kinase CLK2 (Homo sapiens) (UniProt P49760); assay: Inhibition of CLK2 at 1 uM in presence of 10 uM ATP by Select Screen kinase assay relative to untreated control; method in brief: as §1
[15] = target: Cyclin-dependent kinase 2/cyclin A (Homo sapiens) (UniProt P24941+P20248+P78396); assay: Inhibition of CDK2/cyclin A at 1 uM in presence of 10 uM ATP by Select Screen kinase assay relative to untreated control; type: protein-complex assay; method in brief: as §3
[16] = target: Serine/threonine-protein kinase PLK2 (Homo sapiens) (UniProt Q9NYY3); assay: Inhibition of PLK2 at 1 uM in presence of 10 uM ATP by Select Screen kinase assay relative to untreated control
Chain of Serine/threonine-protein kinase PLK2 (Homo sapiens) (Q9NYY3 whole entry, looked up): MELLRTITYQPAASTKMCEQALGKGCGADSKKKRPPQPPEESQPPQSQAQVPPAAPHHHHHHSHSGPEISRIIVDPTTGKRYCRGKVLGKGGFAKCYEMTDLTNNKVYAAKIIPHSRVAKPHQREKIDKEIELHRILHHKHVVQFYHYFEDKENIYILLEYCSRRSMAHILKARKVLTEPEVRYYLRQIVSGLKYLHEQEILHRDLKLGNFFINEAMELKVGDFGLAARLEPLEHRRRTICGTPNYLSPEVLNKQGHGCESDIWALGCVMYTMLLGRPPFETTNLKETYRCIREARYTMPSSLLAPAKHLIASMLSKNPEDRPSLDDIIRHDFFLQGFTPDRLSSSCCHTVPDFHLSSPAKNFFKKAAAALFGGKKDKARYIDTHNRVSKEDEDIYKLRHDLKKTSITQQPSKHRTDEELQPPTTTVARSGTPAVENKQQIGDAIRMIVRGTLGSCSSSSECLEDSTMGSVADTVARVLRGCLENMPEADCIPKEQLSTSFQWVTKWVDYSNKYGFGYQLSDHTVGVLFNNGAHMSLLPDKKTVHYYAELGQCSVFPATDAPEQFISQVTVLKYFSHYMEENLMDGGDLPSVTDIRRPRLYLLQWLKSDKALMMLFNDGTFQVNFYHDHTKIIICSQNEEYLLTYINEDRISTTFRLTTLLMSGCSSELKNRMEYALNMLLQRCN

[17] = tested on: Tyrosine-protein kinase ABL1 (Homo sapiens), P00519 [G250E]; assay: Inhibition of ABL1 G250E mutant at 1 uM in presence of 10 uM ATP by Select Screen kinase assay relative to untreated control; method in brief: as §3
[18] = target: Protein kinase C epsilon type (Homo sapiens) (UniProt Q02156); assay: Inhibition of PKCE at 1 uM in presence of 10 uM ATP by Select Screen kinase assay relative to untreated control
Chain of Protein kinase C epsilon type (Homo sapiens) (Q02156 whole entry): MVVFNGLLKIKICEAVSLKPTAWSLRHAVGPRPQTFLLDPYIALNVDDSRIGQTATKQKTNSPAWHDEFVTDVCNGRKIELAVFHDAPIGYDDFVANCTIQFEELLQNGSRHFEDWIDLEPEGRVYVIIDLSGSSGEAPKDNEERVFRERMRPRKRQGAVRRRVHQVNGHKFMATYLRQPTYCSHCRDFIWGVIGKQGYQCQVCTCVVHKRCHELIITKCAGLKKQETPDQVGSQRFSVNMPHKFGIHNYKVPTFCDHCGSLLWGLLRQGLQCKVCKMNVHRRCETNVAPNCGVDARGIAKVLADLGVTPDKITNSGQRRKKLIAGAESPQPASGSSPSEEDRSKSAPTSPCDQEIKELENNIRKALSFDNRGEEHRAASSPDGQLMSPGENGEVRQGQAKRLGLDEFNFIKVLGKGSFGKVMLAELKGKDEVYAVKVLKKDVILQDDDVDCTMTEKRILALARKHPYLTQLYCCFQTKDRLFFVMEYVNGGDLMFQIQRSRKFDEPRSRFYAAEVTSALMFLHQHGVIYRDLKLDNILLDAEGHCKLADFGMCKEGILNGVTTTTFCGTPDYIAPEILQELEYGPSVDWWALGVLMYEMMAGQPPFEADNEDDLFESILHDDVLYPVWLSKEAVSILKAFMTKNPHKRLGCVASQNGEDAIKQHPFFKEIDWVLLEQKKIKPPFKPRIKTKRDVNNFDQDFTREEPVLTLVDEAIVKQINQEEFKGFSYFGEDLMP

[19] = target: Serine/threonine-protein kinase Chk1 (Homo sapiens) (UniProt O14757); assay: Inhibition of CHEK1 at 1 uM in presence of 10 uM ATP by Select Screen kinase assay relative to untreated control; method in brief: as §3
Chain of Serine/threonine-protein kinase Chk1 (Homo sapiens) (O14757 whole entry): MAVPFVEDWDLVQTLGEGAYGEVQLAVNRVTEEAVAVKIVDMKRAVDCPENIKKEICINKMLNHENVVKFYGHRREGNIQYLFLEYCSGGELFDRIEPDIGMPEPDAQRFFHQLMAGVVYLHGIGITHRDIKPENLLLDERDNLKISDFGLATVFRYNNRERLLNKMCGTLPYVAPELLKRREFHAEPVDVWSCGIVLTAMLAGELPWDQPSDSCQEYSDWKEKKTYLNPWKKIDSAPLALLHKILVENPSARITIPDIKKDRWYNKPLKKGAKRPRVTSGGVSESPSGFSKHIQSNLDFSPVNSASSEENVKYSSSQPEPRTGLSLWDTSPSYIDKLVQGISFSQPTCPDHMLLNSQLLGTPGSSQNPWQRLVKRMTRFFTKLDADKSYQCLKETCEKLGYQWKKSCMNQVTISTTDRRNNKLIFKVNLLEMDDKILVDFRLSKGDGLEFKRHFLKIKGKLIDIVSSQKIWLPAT

[20] = target: Tyrosine-protein kinase JAK2 (Homo sapiens) (UniProt O60674); assay: Inhibition of JAK2 at 1 uM in presence of 10 uM ATP by Select Screen kinase assay relative to untreated control; method in brief: as §4

Chain of Death-associated protein kinase 3 (Homo sapiens) (O43293 whole entry, looked up): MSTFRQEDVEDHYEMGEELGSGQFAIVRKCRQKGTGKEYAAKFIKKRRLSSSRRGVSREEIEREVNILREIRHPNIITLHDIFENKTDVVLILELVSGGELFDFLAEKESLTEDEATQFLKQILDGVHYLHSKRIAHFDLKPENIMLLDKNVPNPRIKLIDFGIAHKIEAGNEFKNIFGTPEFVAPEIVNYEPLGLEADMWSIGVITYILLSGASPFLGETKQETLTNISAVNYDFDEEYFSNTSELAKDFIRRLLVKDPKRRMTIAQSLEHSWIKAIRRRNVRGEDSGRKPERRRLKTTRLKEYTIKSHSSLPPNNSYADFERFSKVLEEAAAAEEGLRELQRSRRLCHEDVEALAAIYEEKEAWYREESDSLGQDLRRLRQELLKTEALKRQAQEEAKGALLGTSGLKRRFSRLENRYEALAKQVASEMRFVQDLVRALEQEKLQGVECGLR

| Compound | inhibition [1] | inhibition [2] | inhibition [3] | inhibition [4] | inhibition [5] | inhibition [6] | inhibition [7] | inhibition [8] | inhibition [9] | inhibition [10] | inhibition [11] | inhibition [12] | inhibition [13] | inhibition [14] | inhibition [15] | inhibition [16] | inhibition [17] | inhibition [18] | inhibition [19] | inhibition [20] |
| --- | --- | --- | --- | --- | --- | --- | --- | --- | --- | --- | --- | --- | --- | --- | --- | --- | --- | --- | --- | --- |
| COc1ccccc1N1CCN(c2ncnc3[nH]nc(Br)c23)CC1 | 14% | 8% | 12% | 3% | 11% | 52% | 21% | 8% | 71% | 2% | 3% | 12% | 17% | 85% | 2% | 24% | 7% | 13% | 19% | -9% |
| Cc1n[nH]c2ccc(-c3cncc(OC[C@@H](N)Cc4c[nH]c5ccccc45)c3)cc12 |  |  |  |  |  |  |  |  |  | 11% |  |  |  |  |  |  |  |  |  |  |
| O=C(NCCCNc1nc(Nc2cccc(NC(=O)N3CCCC3)c2)ncc1I)c1cccs1 | 13% | 55% | 9% | 2% | 10% | 22% | 105% | 15% | 38% | 6% | 2% | 37% | 3% | 70% | 84% | 38% | 18% | 47% | 75% | 74% |

From ChEMBL document CHEMBL1250448, “Inhibitor hijacking of Akt activation” (Nat Chem Biol, 2009)
